ChEMBL document CHEMBL3352465, “The SAR development of substituted purine derivatives as selective CB2 agonists for the treatment of chronic pain” (Bioorg Med Chem Lett, 2014)

Columns and labels:
[1] = species: Rattus norvegicus; assay: Inhibition of GABA gated chloride channel in rat cortex at 10 uM by radioligand binding assay
Summary of the method: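 Radioligand binding to GABA-gated chloride channels from rat, run by an outside contract lab.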

[2] = biological target: T1, Cannabinoid receptor 2 (Homo sapiens, UniProt P34972); assay: Agonist activity at human CB2 receptor expressed in CHO cells by [35S]-GTPgammaS binding assay; format: functional, cell-based
[3] = biological target: T1, Cannabinoid receptor 2; assay: Agonist activity at human CB2 receptor expressed in CHO cells by [35S]-GTPgammaS binding assay relative to control; format: functional, cell-based
[4] = biological target: Cannabinoid receptor 1 (Homo sapiens, UniProt P21554); assay: Agonist activity at human CB1 receptor expressed in Sf9 cells by [35S]-GTPgammaS binding assay; format: functional
[5] = Drug metabolism in human liver microsomes at 2 uM after 0.5 hr by LC/MS/MS analysis; format: ADME; settings: read-out: Drug metabolism
[6] = Drug metabolism in rat liver microsomes at 2 uM after 0.5 hr by LC/MS/MS analysis; format: ADME; settings: read-out: Drug metabolism
[7] = Drug metabolism in dog liver microsomes at 2 uM after 0.5 hr by LC/MS/MS analysis; format: ADME, Canis lupus familiaris; settings: read-out: Drug metabolism

T1 sequence (P34972 whole entry): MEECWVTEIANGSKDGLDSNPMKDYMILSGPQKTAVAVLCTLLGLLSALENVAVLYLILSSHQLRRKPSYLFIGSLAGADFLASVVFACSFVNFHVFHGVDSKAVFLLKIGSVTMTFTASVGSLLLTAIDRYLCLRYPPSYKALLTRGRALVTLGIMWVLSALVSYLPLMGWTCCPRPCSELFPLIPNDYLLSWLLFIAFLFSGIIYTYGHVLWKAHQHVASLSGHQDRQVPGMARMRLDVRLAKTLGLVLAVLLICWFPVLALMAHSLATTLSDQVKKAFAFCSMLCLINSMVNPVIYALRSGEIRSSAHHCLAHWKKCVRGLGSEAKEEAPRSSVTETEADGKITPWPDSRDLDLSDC
Sequence of Cannabinoid receptor 1 (P21554 whole entry): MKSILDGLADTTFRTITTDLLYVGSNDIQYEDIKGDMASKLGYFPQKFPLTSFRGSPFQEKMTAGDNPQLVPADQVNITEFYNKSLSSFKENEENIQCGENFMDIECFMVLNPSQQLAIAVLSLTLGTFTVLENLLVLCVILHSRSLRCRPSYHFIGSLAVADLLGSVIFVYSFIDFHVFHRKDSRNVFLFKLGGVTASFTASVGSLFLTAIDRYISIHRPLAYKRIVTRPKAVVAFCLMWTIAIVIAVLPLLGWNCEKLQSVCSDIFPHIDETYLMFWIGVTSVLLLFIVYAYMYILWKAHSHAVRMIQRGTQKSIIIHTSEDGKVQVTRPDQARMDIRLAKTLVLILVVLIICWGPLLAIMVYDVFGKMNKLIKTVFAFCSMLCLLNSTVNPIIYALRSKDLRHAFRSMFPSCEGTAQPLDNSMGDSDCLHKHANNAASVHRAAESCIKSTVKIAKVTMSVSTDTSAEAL

SMILES	inhibition [1] [%]	EC50 [2] [nM]	Efficacy [3] [%]	EC50 [4] [nM]	metabolised at 0.5 h, 2 µM [5] [%]	metabolised at 0.5 h, 2 µM [6] [%]	metabolised at 0.5 h, 2 µM [7] [%]
CCN1CCN(c2nc(C)nc3c2nc(-c2ccccc2Cl)n3CCOC)CC1	97						
CCN1CCN(c2nc(C)nc3c2nc(-c2ccccc2Cl)n3C(COC)COC)CC1	< 10	5	69.3	> 100000	35	58	66
COC(=O)NCCn1c(-c2ccccc2Cl)nc2c(N3CCN(C)CC3)nc(C)nc21					14	25	62
Cc1nc(N2CCN(C)CC2)c2nc(-c3ccccc3Cl)n([C@@H](C)CO)c2n1		12.5	96.5	> 100000	11	79	60
